Measurements as given in ChEMBL document CHEMBL4138271, “Crystal Structures and Human Leukemia Cell Apoptosis Inducible Activities of Parthenolide Analogues Isolated from Piptocoma rufescens” (J Nat Prod, 2018).
Activity calls are given as the source filed them. The rule behind the calls is not given here.

Columns and labels:
MOLM-13 [1] = experiment: Cytotoxicity against human MOLM13 cells after 72 hrs by MTS assay; assay type: functional, cell-based; details: MOLM-13, 72 h
EOL1 [2] = experiment: Cytotoxicity against human EOL-1 cells after 72 hrs by MTS assay; assay type: functional, cell-based; details: EOL1, 72 h
HT-29 = experiment: Cytotoxicity against human HT-29 cells after 72 hrs by MTS assay; assay type: functional, cell-based; details: HT-29, 72 h
MOLM-13 [3] = experiment: Synergistic antileukemic activity against human MOLM13 cells assessed as concentration required for <= 75% cell survival after 72 hrs in presence of midostaurin by CellTiter 96 AQueous One solution cell proliferation assay; assay type: functional
EOL1 [4] = experiment: Synergistic antileukemic activity against human EOL-1 cells assessed as concentration required for <= 75% cell survival after 72 hrs in presence of midostaurin by CellTiter 96 AQueous One solution cell proliferation assay; assay type: functional
MOLM-13 [5] = experiment: Induction of apoptosis in human MOLM13 cells assessed as live cells at 3 uM after 24 hrs by Annexin-V FITC/7-AAD staining based flow cytometric method (reference value: 86.8%); assay type: functional
MOLM-13 [6] = experiment: Induction of apoptosis in human MOLM13 cells assessed as early apoptotic cells at 3 uM after 24 hrs by Annexin-V FITC/7-AAD staining based flow cytometric method (reference value: 11.8%); assay type: functional
MOLM-13 [7] = experiment: Induction of apoptosis in human MOLM13 cells assessed as late apoptotic cells at 3 uM after 24 hrs by Annexin-V FITC/7-AAD staining based flow cytometric method (reference value: 1.43%); assay type: functional
MOLM-13 [8] = experiment: Induction of apoptosis in human MOLM13 cells assessed as necrotic cells at 3 uM after 24 hrs by Annexin-V FITC/7-AAD staining based flow cytometric method (reference value: 0%); assay type: functional
MOLM-13 [9] = experiment: Induction of apoptosis in human MOLM13 cells assessed as live cells at 6 uM after 24 hrs by Annexin-V FITC/7-AAD staining based flow cytometric method (reference value: 86.8%); assay type: functional
MOLM-13 [10] = experiment: Induction of apoptosis in human MOLM13 cells assessed as early apoptotic cells at 6 uM after 24 hrs by Annexin-V FITC/7-AAD staining based flow cytometric method (reference value: 11.8%); assay type: functional
MOLM-13 [11] = experiment: Induction of apoptosis in human MOLM13 cells assessed as late apoptotic cells at 6 uM after 24 hrs by Annexin-V FITC/7-AAD staining based flow cytometric method (reference value: 1.43%); assay type: functional
MOLM-13 [12] = experiment: Induction of apoptosis in human MOLM13 cells assessed as necrotic cells at 6 uM after 24 hrs by Annexin-V FITC/7-AAD staining based flow cytometric method (reference value: 0%); assay type: functional
MOLM-13 [13] = experiment: Induction of apoptosis in human MOLM13 cells assessed as live cells at 12 uM after 24 hrs by Annexin-V FITC/7-AAD staining based flow cytometric method (reference value: 86.8%); assay type: functional
MOLM-13 [14] = experiment: Induction of apoptosis in human MOLM13 cells assessed as early apoptotic cells at 12 uM after 24 hrs by Annexin-V FITC/7-AAD staining based flow cytometric method (reference value: 11.8%); assay type: functional
MOLM-13 [15] = experiment: Induction of apoptosis in human MOLM13 cells assessed as late apoptotic cells at 12 uM after 24 hrs by Annexin-V FITC/7-AAD staining based flow cytometric method (reference value: 1.43%); assay type: functional
MOLM-13 [16] = experiment: Induction of apoptosis in human MOLM13 cells assessed as necrotic cells at 12 uM after 24 hrs by Annexin-V FITC/7-AAD staining based flow cytometric method (reference value: 0%); assay type: functional
EOL1 [17] = experiment: Induction of apoptosis in human EOL-1 cells assessed as live cells at 3 uM after 24 hrs by Annexin-V FITC/7-AAD staining based flow cytometric method (reference value: 97.5%); assay type: functional
EOL1 [18] = experiment: Induction of apoptosis in human EOL-1 cells assessed as early apoptotic cells at 3 uM after 24 hrs by Annexin-V FITC/7-AAD staining based flow cytometric method (reference value: 1.94%); assay type: functional
EOL1 [19] = experiment: Induction of apoptosis in human EOL-1 cells assessed as late apoptotic cells at 3 uM after 24 hrs by Annexin-V FITC/7-AAD staining based flow cytometric method (reference value: 0.535%); assay type: functional
EOL1 [20] = experiment: Induction of apoptosis in human EOL-1 cells assessed as necrotic cells at 3 uM after 24 hrs by Annexin-V FITC/7-AAD staining based flow cytometric method (reference value: 0.032%); assay type: functional
EOL1 [21] = experiment: Induction of apoptosis in human EOL-1 cells assessed as live cells at 6 uM after 24 hrs by Annexin-V FITC/7-AAD staining based flow cytometric method (reference value: 97.5%); assay type: functional
EOL1 [22] = experiment: Induction of apoptosis in human EOL-1 cells assessed as early apoptotic cells at 6 uM after 24 hrs by Annexin-V FITC/7-AAD staining based flow cytometric method (reference value: 1.94%); assay type: functional
EOL1 [23] = experiment: Induction of apoptosis in human EOL-1 cells assessed as late apoptotic cells at 6 uM after 24 hrs by Annexin-V FITC/7-AAD staining based flow cytometric method (reference value: 0.535%); assay type: functional
EOL1 [24] = experiment: Induction of apoptosis in human EOL-1 cells assessed as necrotic cells at 6 uM after 24 hrs by Annexin-V FITC/7-AAD staining based flow cytometric method (reference value: 0.032%); assay type: functional
EOL1 [25] = experiment: Induction of apoptosis in human EOL-1 cells assessed as live cells at 12 uM after 24 hrs by Annexin-V FITC/7-AAD staining based flow cytometric method (reference value: 97.5%); assay type: functional
EOL1 [26] = experiment: Induction of apoptosis in human EOL-1 cells assessed as early apoptotic cells at 12 uM after 24 hrs by Annexin-V FITC/7-AAD staining based flow cytometric method (reference value: 1.94%); assay type: functional
EOL1 [27] = experiment: Induction of apoptosis in human EOL-1 cells assessed as late apoptotic cells at 12 uM after 24 hrs by Annexin-V FITC/7-AAD staining based flow cytometric method (reference value: 0.535%); assay type: functional
EOL1 [28] = experiment: Induction of apoptosis in human EOL-1 cells assessed as necrotic cells at 12 uM after 24 hrs by Annexin-V FITC/7-AAD staining based flow cytometric method (reference value: 0.032%); assay type: functional
MOLM-13 [29] = experiment: Induction of apoptosis in human MOLM13 cells assessed as caspase-3 activation at 10 uM after 72 hrs by immunoblotting analysis; assay type: functional, cell-based
Procedure, shortened: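 MOLM-13 cells treated 72 h with test compounds at 10 μM or PKC412 at 10 nM. Cells washed in ice-cold PBS, lysed at 10^8 cells/mL in NP-40 hypertonic buffer (pH 7.5) with protease/phosphatase inhibitors, then run on SDS-PAGE and PVDF. Blots probed 12 h with rabbit monoclonal cleaved caspase-3 (Asp175), β-actin as loading control. Representative of three independent experiments.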

EOL1 [30] = experiment: Induction of apoptosis in human EOL-1 cells assessed as caspase-3 activation at 10 uM after 72 hrs by immunoblotting analysis; assay type: functional, cell-based
Procedure, shortened: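 EOL-1 cells (RPMI 1640, 10% FBS, 37 °C, 5% CO2) exposed 72 h; compounds at 10 μM, PKC412 at 10 nM. Harvested, PBS-washed, lysed in hypertonic NP-40 buffer with protease/phosphatase inhibitors; SDS-PAGE, PVDF transfer, rabbit monoclonal cleaved caspase-3 (Asp175) antibody 12 h, secondary 1 h, chemiluminescent detection; β-actin loading control. Representative blots of three independent experiments.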

[31] = biological target: Transcription factor p65 (Homo sapiens) (UniProt Q04206); experiment: Inhibition of NFkappaB p65 in human MOLM13 cells at 10 uM after 72 hrs by immunoblotting method; assay type: cell-based
Chain of Transcription factor p65 (Homo sapiens) (Q04206 whole entry): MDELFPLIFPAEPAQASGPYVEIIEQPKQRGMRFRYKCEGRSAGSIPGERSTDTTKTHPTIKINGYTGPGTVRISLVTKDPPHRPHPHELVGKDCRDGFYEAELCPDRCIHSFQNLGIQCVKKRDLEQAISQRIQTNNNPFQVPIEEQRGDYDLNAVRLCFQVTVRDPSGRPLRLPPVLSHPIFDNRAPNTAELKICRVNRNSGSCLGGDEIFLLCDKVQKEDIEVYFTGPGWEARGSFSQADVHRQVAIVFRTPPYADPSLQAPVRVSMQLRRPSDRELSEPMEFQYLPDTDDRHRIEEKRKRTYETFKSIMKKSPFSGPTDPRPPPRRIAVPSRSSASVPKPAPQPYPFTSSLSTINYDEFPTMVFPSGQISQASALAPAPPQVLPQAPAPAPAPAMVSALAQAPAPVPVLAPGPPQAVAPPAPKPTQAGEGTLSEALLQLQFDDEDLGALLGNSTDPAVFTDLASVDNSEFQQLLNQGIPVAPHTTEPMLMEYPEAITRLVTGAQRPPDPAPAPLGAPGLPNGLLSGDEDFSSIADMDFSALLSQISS
Procedure, shortened: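 MOLM-13 or EOL-1 cells treated 72 h at 10 μM. Cells washed in ice-cold PBS and lysed in hypertonic NP-40 buffer (10 mM HEPES pH 7.5, 0.5 M NaCl) with protease/phosphatase inhibitors. Protein measured by BCA; SDS-PAGE onto PVDF. Probed 12 h with rabbit monoclonal NF-κB-p65 antibody, goat β-actin as loading control, then chemiluminescence. Blots representative of three independent experiments.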

C=C1C(=O)O[C@@H]2C[C@@H](C)CCC(=O)[C@](C)(OC(C)=O)C[C@H](OC(=O)/C(C)=C\C)[C@@H]12
IC50 (MOLM-13 [1]): 10 µM | IC50 (EOL1 [2]): 8 µM | IC50 (HT-29): 3 µM | Activity (MOLM-13 [3]): 4.9 µM | Activity (EOL1 [4]): 2.5 µM | Activity (MOLM-13 [5]): 94.7% | Activity (MOLM-13 [6]): 4.46% | Activity (MOLM-13 [7]): 0.817% | Activity (MOLM-13 [8]): 0.056% | Activity (MOLM-13 [9]): 93.6% | Activity (MOLM-13 [10]): 4.87% | Activity (MOLM-13 [11]): 1.19% | Activity (MOLM-13 [12]): 0.314% | Activity (MOLM-13 [13]): 36.6% | Activity (MOLM-13 [14]): 6.8% | Activity (MOLM-13 [15]): 39.7% | Activity (MOLM-13 [16]): 16.9% | Activity (EOL1 [17]): 97.9% | Activity (EOL1 [18]): 1.64% | Activity (EOL1 [19]): 0.417% | Activity (EOL1 [20]): 0.043% | Activity (EOL1 [21]): 97.7% | Activity (EOL1 [22]): 1.66% | Activity (EOL1 [23]): 0.545% | Activity (EOL1 [24]): 0.096% | Activity (EOL1 [25]): 93.4% | Activity (EOL1 [26]): 1.4% | Activity (EOL1 [27]): 4.7% | Activity (EOL1 [28]): 0.497% | Activity (MOLM-13 [29]): Active | Activity (EOL1 [30]): Active | inhibition [31]: Active
